# From ChEMBL document CHEMBL3400051, “Five new phorbol esters with cytotoxic and selective anti-inflammatory activities from Croton tiglium” (Bioorg Med Chem Lett, 2015)
# Legend:
# HEK-293T = assay: Cytotoxicity against human 293T cells after 44 hrs by MTT assay; format: cell-based
# Outline: (§1)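 Cells cultured in 88% DMEM, 12% FBS, 100 units/mL penicillin and streptomycin. Seeded at 2 × 10^5 cells/mL, 24 h at 37 °C in 5% CO2, then medium replaced with compound in growth medium at 80, 40, 20, 10 and 5 concentrations for 44 h. MTT (5 mg/mL) added for a further 4 h; absorbance at 490 nm. Untreated cells as negative control, Taxol positive control.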
# [1] = Cytotoxicity against human U937 cells assessed as cell viability after 72 hrs by CCK8 assay; format: functional, cell-based; settings: U-937, 72 h
# Outline: (§2)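 Cells grown in RPMI or DMEM with 10% FBS and 1% penicillin/streptomycin at 37 °C, 5% CO2. Seeded at 400-800 cells/well in 384-well plates, treated with a range of compound concentrations or solvent control for 72 h. CCK8 reagent added, absorbance read at 450 nm; IC50 from dose-response curves. Taxol positive control.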
# NCI-H1975 = assay: Cytotoxicity against human NCI-H1975 cells assessed as cell viability after 72 hrs by CCK8 assay; format: functional, cell-based; settings: NCI-H1975, 72 h; outline: as §2
# [2] = Cytotoxicity against human LX2 cells after 44 hrs by MTT assay; format: cell-based; settings: LX-2, 44 h; outline: as §1
# [3] = target: T1, Prostaglandin G/H synthase 2 (Homo sapiens, UniProt P35354)
# T1 sequence (P35354 whole entry): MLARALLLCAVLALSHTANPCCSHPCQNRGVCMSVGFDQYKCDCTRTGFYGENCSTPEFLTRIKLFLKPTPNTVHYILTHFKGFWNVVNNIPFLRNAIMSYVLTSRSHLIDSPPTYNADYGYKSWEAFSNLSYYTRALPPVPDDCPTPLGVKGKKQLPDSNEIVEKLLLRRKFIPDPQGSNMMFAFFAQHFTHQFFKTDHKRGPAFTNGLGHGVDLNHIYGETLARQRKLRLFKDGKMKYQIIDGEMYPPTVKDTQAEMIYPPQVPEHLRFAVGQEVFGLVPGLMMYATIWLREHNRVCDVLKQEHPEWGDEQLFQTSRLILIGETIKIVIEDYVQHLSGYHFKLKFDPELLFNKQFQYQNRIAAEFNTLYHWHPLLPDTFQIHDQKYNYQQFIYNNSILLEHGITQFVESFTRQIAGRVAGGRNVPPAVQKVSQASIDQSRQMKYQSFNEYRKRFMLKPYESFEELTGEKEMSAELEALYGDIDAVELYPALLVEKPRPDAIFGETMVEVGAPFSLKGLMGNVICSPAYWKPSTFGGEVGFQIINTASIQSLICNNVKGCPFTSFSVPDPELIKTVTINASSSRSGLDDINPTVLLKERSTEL
# [4] = target: T2, Prostaglandin G/H synthase 1 (Ovis aries, UniProt P05979); assay: Inhibition of ovine COX1 using fluorometric substrate after 15 mins
# T2 sequence (P05979 whole entry): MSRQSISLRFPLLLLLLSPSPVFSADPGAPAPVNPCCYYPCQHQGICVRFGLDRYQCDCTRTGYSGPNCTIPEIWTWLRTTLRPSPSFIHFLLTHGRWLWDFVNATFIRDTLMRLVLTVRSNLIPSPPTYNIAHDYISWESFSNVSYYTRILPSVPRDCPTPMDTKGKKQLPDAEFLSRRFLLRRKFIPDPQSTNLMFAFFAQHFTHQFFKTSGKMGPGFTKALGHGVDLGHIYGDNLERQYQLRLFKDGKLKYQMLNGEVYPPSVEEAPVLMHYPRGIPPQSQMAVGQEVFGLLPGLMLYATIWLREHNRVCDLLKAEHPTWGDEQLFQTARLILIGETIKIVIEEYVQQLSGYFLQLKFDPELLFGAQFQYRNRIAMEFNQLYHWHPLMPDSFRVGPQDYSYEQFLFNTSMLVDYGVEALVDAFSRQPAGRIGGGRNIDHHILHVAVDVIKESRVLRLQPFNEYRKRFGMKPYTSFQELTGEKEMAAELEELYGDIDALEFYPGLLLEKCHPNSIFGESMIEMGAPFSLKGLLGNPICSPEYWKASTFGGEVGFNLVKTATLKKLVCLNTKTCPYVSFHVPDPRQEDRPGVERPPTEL
# K562 = assay: Cytotoxicity against human K562 cells assessed as cell viability after 72 hrs by CCK8 assay; format: functional, cell-based; settings: K562, 72 h; outline: as §2
# [5] = Cytotoxicity against human HL60 cells assessed as cell viability after 72 hrs by CCK8 assay; format: functional, cell-based; settings: HL-60, 72 h; outline: as §2
# [6] = Cytotoxicity against human SGC7901 cells assessed as cell viability after 72 hrs by CCK8 assay; format: functional, cell-based; settings: SGC-7901, 72 h; outline: as §2
# HeLa = assay: Cytotoxicity against human HeLa cells assessed as cell viability after 72 hrs by CCK8 assay; format: functional, cell-based; outline: as §2
# MOLT-4 = assay: Cytotoxicity against human MOLT4 cells assessed as cell viability after 72 hrs by CCK8 assay; format: functional, cell-based; settings: MOLT-4, 72 h; outline: as §2
# A549 = assay: Cytotoxicity against human A549 cells assessed as cell viability after 72 hrs by CCK8 assay; format: functional, cell-based; settings: A549, 72 h; outline: as §2
# MCF7 = assay: Cytotoxicity against human MCF7 cells assessed as cell viability after 72 hrs by CCK8 assay; format: functional, cell-based; settings: MCF7, 72 h; outline: as §2
# DU-145 = assay: Cytotoxicity against human DU145 cells assessed as cell viability after 72 hrs by CCK8 assay; format: functional, cell-based; settings: DU-145, 72 h; outline: as §2
Structure (SMILES),IC50 [3],IC50 [4],IC50 (HEK-293T),IC50 [1],IC50 (NCI-H1975),IC50 [2],IC50 (K562),IC50 [5],IC50 [6],IC50 (HeLa),IC50 (MOLT-4),IC50 (A549),IC50 (MCF7),IC50 (DU-145)
CCC(C)C(=O)O[C@@]12[C@H](OC(=O)c3ccccc3)[C@@H](C)[C@@]3(O)[C@@H](C=C(CO)C[C@]4(O)C(=O)C(C)=C[C@@H]34)[C@@H]1C2(C)C (stereo partly drawn),8.5 µM,0.14 µM,420 µM,17 µM,3.3 µM,> 500 µM,15 µM,6.8 µM,10 µM,4.6 µM,12 µM,6.9 µM,20 µM,4.3 µM
C/C=C(\C)C(=O)O[C@@H]1[C@@H](C)[C@@]2(O)[C@@H](C=C(CO)C[C@]3(O)C(=O)C(C)=C[C@@H]23)[C@@H]2C(C)(C)[C@]12OC(=O)C(C)C,> 50 µM,> 50 µM,171 µM,5.5 µM,10 µM,> 500 µM,4.4 µM,1.2 µM,43 µM,9.2 µM,1.1 µM,32 µM,> 50 µM,1.1 µM
C/C=C(\C)C(=O)O[C@@H]1[C@@H](C)[C@@]2(O)[C@@H](C=C(CO)C[C@]3(O)C(=O)C(C)=C[C@@H]23)[C@@H]2C(C)(C)[C@]12OC(=O)C(C)CC (stereo partly drawn),> 50 µM,> 50 µM,157 µM,2.6 µM,10 µM,> 500 µM,2.2 µM,1.2 µM,–,10 µM,1 µM,–,–,5 µM
CC(=O)O[C@H]1C(=O)[C@@]2(C)[C@H]([C@H](OC(=O)c3ccccc3)[C@]3(O)C[C@H](OC(=O)[C@H](O)[C@@H](NC(=O)c4ccccc4)c4ccccc4)C(C)=C1C3(C)C)[C@]1(OC(C)=O)CO[C@@H]1C[C@@H]2O [PACLITAXEL],–,–,–,0.0025 µM,0.0077 µM,–,0.0052 µM,0.0018 µM,0.0051 µM,–,0.0022 µM,–,0.0062 µM,0.0034 µM
CCC(C)C(=O)O[C@@]12[C@H](O)[C@@H](C)[C@]3(O)[C@@H]4C=C(C)C(=O)[C@@H]4CC(CO)=C[C@H]3[C@@H]1C2(C)C (stereo partly drawn),> 50 µM,> 50 µM,191 µM,18 µM,3.3 µM,> 500 µM,8 µM,9.8 µM,5.4 µM,10 µM,9.9 µM,4.5 µM,24 µM,10 µM

# More lines, main results first:
IC50 [3],IC50 [4],Structure (SMILES),IC50 (HEK-293T),IC50 [1],IC50 (NCI-H1975),IC50 [2],IC50 (K562),IC50 [5],IC50 [6],IC50 (HeLa),IC50 (MOLT-4),IC50 (A549),IC50 (MCF7),IC50 (DU-145)
> 50 µM,> 50 µM,CC(=O)O[C@@H]1[C@@H](C)[C@@]2(O)[C@@H](C=C(CO)C[C@]3(O)C(=O)C(C)=C[C@@H]23)[C@@H]2C(C)(C)[C@]12OC(=O)C(C)C,292 µM,6.8 µM,10 µM,> 500 µM,4 µM,12 µM,13 µM,3.9 µM,2.4 µM,5.8 µM,13 µM,7.2 µM
> 50 µM,> 50 µM,C/C=C(\C)C(=O)O[C@@H]1[C@@H](C)[C@@]2(O)[C@@H](C(=O)C(CO)=C[C@]3(O)C(=O)C(C)=C[C@@H]23)[C@@H]2C(C)(C)[C@]12OC(=O)C(C)CC (stereo partly drawn),455 µM,21 µM,10 µM,> 500 µM,17 µM,10 µM,23 µM,5 µM,4.8 µM,19 µM,20 µM,10 µM
> 50 µM,> 50 µM,CCC(C)C(=O)O[C@@]12[C@H](OC(C)=O)[C@@H](C)[C@@]3(O)[C@@H](C(=O)C(CO)=C[C@]4(O)C(=O)C(C)=C[C@@H]34)[C@@H]1C2(C)C (stereo partly drawn),147 µM,14 µM,10 µM,352 µM,7.2 µM,9.9 µM,> 50 µM,10 µM,10 µM,> 50 µM,> 50 µM,11 µM
